Experimental data reported in ChEMBL document CHEMBL1152649, “Synthesis, cytotoxicity and human telomerase inhibition activities of a series of 1,2-heteroannelated anthraquinones and anthra[1,2-d]imidazole-6,11-dione homologues” (2009).
The source made the active and inactive calls. The rule behind the calls is not given here.

Assays:
[1] = Cytotoxicity against human H1299 cells at 100 uM after 48 hrs by MTT assay; assay type: functional; settings: NCI-H1299, 48 h
Summary of the method: (§1)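 H1299 non-small cell lung cancer cells were grown in RPMI 1640 with 10% FBS, penicillin and streptomycin at 37 °C under 5% CO2. About 2 × 10³ cells per well were seeded and left 24 h. Compounds were dissolved fresh in DMSO, diluted into complete medium and applied for 48 h. MTT was then added for 4 h at 37 °C, followed by lysis buffer (20% SDS, 50% DMF) for 16 h, and absorbance was read at 550 nm.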

[2] = target: Telomerase reverse transcriptase (Homo sapiens) (UniProt O14746); assay: Inhibition of TERT in human H1299 cells assessed as residual transcriptional activity at 100 uM after 24 hrs by SEAP reporter gene assay; values are per cent of control
Chain of Telomerase reverse transcriptase (Homo sapiens) (O14746 whole entry): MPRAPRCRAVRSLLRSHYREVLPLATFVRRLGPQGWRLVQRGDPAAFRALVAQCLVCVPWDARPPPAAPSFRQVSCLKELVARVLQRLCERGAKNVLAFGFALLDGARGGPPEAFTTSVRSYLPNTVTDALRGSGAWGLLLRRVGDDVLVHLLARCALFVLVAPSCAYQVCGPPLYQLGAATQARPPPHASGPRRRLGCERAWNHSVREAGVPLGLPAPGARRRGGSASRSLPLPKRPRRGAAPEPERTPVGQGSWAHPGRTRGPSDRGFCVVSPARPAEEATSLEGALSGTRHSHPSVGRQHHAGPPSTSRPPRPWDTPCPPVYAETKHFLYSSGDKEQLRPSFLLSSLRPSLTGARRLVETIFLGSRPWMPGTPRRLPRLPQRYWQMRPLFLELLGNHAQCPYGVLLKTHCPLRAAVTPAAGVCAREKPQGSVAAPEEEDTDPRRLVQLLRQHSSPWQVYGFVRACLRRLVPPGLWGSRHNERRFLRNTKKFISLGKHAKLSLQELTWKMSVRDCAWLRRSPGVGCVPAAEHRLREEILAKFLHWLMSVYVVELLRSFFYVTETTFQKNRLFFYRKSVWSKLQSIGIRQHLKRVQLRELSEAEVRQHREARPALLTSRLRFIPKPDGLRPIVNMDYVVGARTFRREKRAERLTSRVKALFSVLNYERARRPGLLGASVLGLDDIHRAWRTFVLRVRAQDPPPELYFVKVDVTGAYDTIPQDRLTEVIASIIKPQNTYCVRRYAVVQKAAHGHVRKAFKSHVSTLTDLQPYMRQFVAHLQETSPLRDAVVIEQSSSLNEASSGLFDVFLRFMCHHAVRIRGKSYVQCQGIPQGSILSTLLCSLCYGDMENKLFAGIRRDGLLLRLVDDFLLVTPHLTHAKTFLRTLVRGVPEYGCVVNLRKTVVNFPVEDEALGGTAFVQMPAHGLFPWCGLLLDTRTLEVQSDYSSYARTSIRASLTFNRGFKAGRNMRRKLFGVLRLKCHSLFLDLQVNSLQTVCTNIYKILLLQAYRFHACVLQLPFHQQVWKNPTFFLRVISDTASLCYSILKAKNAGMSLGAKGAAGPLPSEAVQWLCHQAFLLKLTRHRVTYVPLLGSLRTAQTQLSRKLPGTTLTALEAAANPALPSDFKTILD

[3] = target: Telomerase reverse transcriptase (Homo sapiens) (UniProt O14746); assay: Inhibition of telomerase in human H1299 cells up to 100 uM by TRAP assay; assay type: cell-based
Summary of the method: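 PCR-based telomeric repeat amplification protocol (TRAP). The telomerase source was total lysate of H1299 lung cancer cells, with protein measured against BSA standards. Controls were extract without inhibitor and RNase A-treated extract.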

[4] = Cytotoxicity against human H1299 cells at 1 uM after 48 hrs by MTT assay; assay type: functional; settings: NCI-H1299, 48 h; summary of the method: as §1
[5] = target: Telomerase reverse transcriptase (Homo sapiens) (UniProt O14746); assay: Inhibition of TERT in human H1299 cells assessed as residual transcriptional activity at 10 uM after 24 hrs by SEAP reporter gene assay; values are per cent of control
[6] = target: Telomerase reverse transcriptase (Homo sapiens) (UniProt O14746); assay: Inhibition of TERT in human H1299 cells assessed as residual transcriptional activity at 1 uM after 24 hrs by SEAP reporter gene assay; values are per cent of control
[7] = Cytotoxicity against human H1299 cells at 10 uM after 48 hrs by MTT assay; assay type: functional; settings: NCI-H1299, 48 h; summary of the method: as §1

SMILES	viability at 100 µM [1]	residual activity [2]	inhibition [3]	viability at 1 µM [4]	residual activity [5]	residual activity [6]	viability at 10 µM [7]
Cc1nc2ccc3c(c2[nH]1)C(=O)c1ccccc1C3=O	33%	19%	inactive	64%	82%	101%	44%
CC1(c2ccccc2)Nc2ccc3c(c2N1)C(=O)c1ccccc1C3=O (stereo unspecified)	29%	29%	inactive	99%	97%	99%	99%
CC(C)c1nc2ccc3c(c2[nH]1)C(=O)c1ccccc1C3=O	34%	13%	inactive	95%	76%	83%	73%
CCC(C)c1nc2ccc3c(c2[nH]1)C(=O)c1ccccc1C3=O (stereo unspecified)	43%	11%	inactive	77%	58%	67%	83%
CC(C)(C)c1nc2ccc3c(c2[nH]1)C(=O)c1ccccc1C3=O	56%	29%	inactive	83%	87%	88%	81%
Cc1nc2ccc3c(c2nc1C)C(=O)c1ccccc1C3=O	25%	26%	inactive	78%	88%	95%	69%
O=C1c2ccccc2C(=O)c2c1ccc1[nH]c(=S)[nH]c21	54%	31%	inactive	101%	100%	97%	99%
COc1ccc(OC)c(-c2nc3ccc4c(c3[nH]2)C(=O)c2ccccc2C4=O)c1	13%	41%	inactive	91%	76%	77%	39%
CC/C=C/c1nc2ccc3c(c2[nH]1)C(=O)c1ccccc1C3=O	14%	13%	inactive	69%	34%	63%	48%
CCCCCCCc1nc2ccc3c(c2[nH]1)C(=O)c1ccccc1C3=O	40%	32%	inactive	85%	88%	89%	69%
O=C1c2ccccc2C(=O)c2c1ccc1nc(CCl)[nH]c21	26%	5%	inactive	80%	81%	94%	79%
O=C1c2ccccc2C(=O)c2c1ccc1nc(-c3ccc([N+](=O)[O-])cc3)[nH]c21	33%	6%	inactive	84%	62%	85%	52%
CCCCc1nc2ccc3c(c2[nH]1)C(=O)c1ccccc1C3=O	20%	36%	inactive	85%	84%	91%	70%
